Experimental data collected from several papers.
Each line is one published result; the experiments were not run side by side.

COc1ccc2c3c1O[C@H]1C[C@@H](OC(=O)c4ccccc4)C=C[C@@]31CCN(C)C2  half-life (rat, brain; intravenous, 5 mg/kg): 1.95 h
CSCC[C@H](NC(=O)COCCOCCNC(=O)COCCOCCNC(=O)CC[C@H](NC(=O)CCCCCCCCCCCCCCCCC(=O)O)C(=O)O)C(=O)N[C@H]1CSSC[C@@H](C(=O)NCC(=O)N[C@@H](CO)C(=O)NCC(=O)N[C@@H](CO)C(=O)N[C@@H](CC(=O)O)C(=O)N[C@@H](Cc2ccc(O)cc2)C(=O)N[C@@H](CCCCN)C(=O)N[C@@H](CC(=O)O)C(=O)N[C@@H](CC(=O)O)C(=O)N[C@@H](CC(=O)O)C(=O)N[C@@H](CC(=O)O)C(=O)N[C@@H](CCCCN)C(N)=O)NC(=O)[C@H](Cc2ccccc2)NC(=O)[C@@H]2CCCN2C(=O)[C@H](Cc2c[nH]c3ccccc23)NC(=O)[C@H](CC(C)C)NC(=O)[C@H](CCSC)NC(=O)[C@H](Cc2c[nH]cn2)NC(=O)[C@H](Cc2ccccc2)NC(=O)[C@H](Cc2c[nH]cn2)NC(=O)[C@H]([C@@H](C)O)NC(=O)[C@H](Cc2ccccc2)NC1=O  half-life (male Sprague-Dawley rat, plasma; intravenous): 10.7 h
N=c1c2c(-c3ccccc3)c(-c3ccccc3)n(Cc3ccccc3)c2ncn1[C@H]1CC[C@H](O)CC1  half-life (male Sprague-Dawley rat, plasma; oral, 2 mg/kg, single dose): 8.9 h
Cc1ncc(C)n2nc(/C=C/c3nc(N4CCCC4)cc(N4CCOCC4)n3)nc12  half-life (male Sprague-Dawley rat, plasma; oral, 0.3 mg/kg): 6 h
[2H]C([2H])([2H])n1cc2cc(Nc3nc(=O)n(Cc4ncn(C)n4)c(=O)n3Cc3cc(F)c(F)cc3F)c(Cl)cc2n1  half-life (male Sprague-Dawley rat, plasma; intravenous, 5 mg/kg): 3.68 h
CC(C)C[C@@H]1NC(=O)[C@H](CC(=O)O)NC(=O)[C@H](Cc2ccccc2)NC(=O)[C@H](Cc2c[nH]cn2)NC(=O)[C@H]([C@@H](C)O)NC(=O)[C@H](Cc2ccccc2)NC(=O)[C@@H](NC(=O)[C@H](C)NC(=O)COCCOCCNC(=O)COCCOCCNC(=O)CC[C@H](NC(=O)CCCCCCCCCCCCCCCCC(=O)O)C(=O)O)CSSC[C@@H](C(=O)O)NC(=O)[C@H](Cc2ccccc2)NC(=O)[C@@H]2CCCN2C(=O)[C@H](Cc2c[nH]c3ccccc23)NC(=O)[C@H](CC(C)C)NC1=O  half-life (male Sprague-Dawley rat, plasma; intravenous): 4.17 h
CCCC[C@@H]1NC(=O)[C@H](Cc2ccc(O)cc2)NC(=O)[C@@H]2CCCN2C(=O)[C@H](CC(=O)O)NC(=O)[C@H](C)NC(=O)[C@H](Cc2ccccc2)NC(=O)[C@@H]2CSCCC(=O)N3CN(CN(C3)C(=O)CCSC[C@H](NC(C)=O)C(=O)N[C@@H](CC(C)(C)C)C(=O)N3CCC[C@H]3C(=O)N[C@@H](CCC(=O)O)C(=O)N[C@H](CCCCNC(=O)CCc3cn(CCOCCOCCOCCN(CCOCCOCCOCCC(=O)N[C@H]4CSCCC(=O)N5CN6CN(C5)C(=O)CCSC[C@H](NC(=O)[C@@H](CC(=O)O)NC(=O)[C@H](Cc5cccc7ccccc57)NC(=O)[C@@H]5CCCN5C4=O)C(=O)N[C@@H](CCSC)C(=O)N[C@@H](CCCCNC(=N)N)C(=O)N[C@@H](CC(=O)O)C(=O)N[C@@H](Cc4c[nH]c5ccccc45)C(=O)N[C@@H](CO)C(=O)N[C@@H]([C@@H](C)O)C(=O)N4CCC[C@H]4C(=O)N4C[C@H](O)C[C@H]4C(=O)N[C@@H](Cc4c[nH]c5ccccc45)C(=O)N[C@H](C(N)=O)CSCCC6=O)CCOCCOCCOCCn4cc(CCC(=O)NCCCC[C@H]5NC(=O)[C@H](CCC(=O)O)NC(=O)[C@@H]6CCCN6C(=O)[C@H](CC(C)(C)C)NC(=O)[C@@H](NC(C)=O)CSCCC(=O)N6CN7CN(C6)C(=O)CCSC[C@H](NC(=O)[C@H](Cc6ccc(O)cc6)NC(=O)[C@@H]6CCCN6C5=O)C(=O)N[C@@H](Cc5ccccc5)C(=O)N[C@@H](C)C(=O)N[C@@H](CC(=O)O)C(=O)N5CCC[C@H]5C(=O)N[C@@H](Cc5ccc(O)cc5)C(=O)N[C@@H](CCCC)C(=O)N[C@H](C(N)=O)CSCCC7=O)nn4)nn3)C(=O)N3CCC[C@H]3C(=O)N[C@@H](Cc3ccc(O)cc3)C(=O)N2)C(=O)CCSC[C@@H](C(N)=O)NC1=O  half-life (rat, plasma; intravenous, 2 mg/kg): 3.1 h
O=C([O-])C(=O)[O-].[NH-][C@@H]1CCCC[C@H]1[NH-].[Pt+4] (relative stereo)  half-life (rat, plasma; oral, 10 mg/kg): 1.53 h
CCCCCn1cc(C(=O)Nc2cccc3ccccc23)c2ccccc21  half-life (male Long-Evans rat, plasma; intraperitoneal, 3 mg/kg): 11.6 h
[2H]C([2H])(c1cc(F)c(F)cc1F)n1c(=O)n(Cc2ncn(C)n2)c(=O)[nH]/c1=N\c1cc2cn(C)nc2cc1Cl  half-life (male Sprague-Dawley rat, plasma; intravenous, 5 mg/kg): 3.37 h
O=C(Nc1cccnn1)N1CCN([C@@H]2CCOc3cc(C(F)(F)F)ccc32)CC1  half-life (male Sprague-Dawley rat, plasma; oral, 0.3 mg/kg): 3.3 h
CCCC[C@@H]1NC(=O)[C@H](Cc2ccc(O)cc2)NC(=O)[C@@H]2CCCN2C(=O)[C@H](CC(=O)O)NC(=O)[C@H](C)NC(=O)[C@H](Cc2ccccc2)NC(=O)[C@@H]2CSCCC(=O)N3CN(CN(C3)C(=O)CCSC[C@H](NC(C)=O)C(=O)N[C@@H](CC(C)(C)C)C(=O)N[C@@H](CCC(=O)O)C(=O)N[C@@H](CCC(=O)O)C(=O)N[C@H](CCCCNC(=O)CCc3cn(CCOCCOCCOCCOCCOCCC(=O)N[C@H]4CSCCC(=O)N5CN6CN(C5)C(=O)CCSC[C@H](NC(=O)[C@@H](CC(=O)O)NC(=O)[C@H](Cc5cccc7ccccc57)NC(=O)[C@@H]5CCCN5C4=O)C(=O)N[C@@H](CCSC)C(=O)N[C@@H](CCCCNC(=N)N)C(=O)N[C@@H](CC(=O)O)C(=O)N[C@@H](Cc4c[nH]c5ccccc45)C(=O)N[C@@H](CO)C(=O)N[C@@H]([C@@H](C)O)C(=O)N4CCC[C@H]4C(=O)N4C[C@H](O)C[C@H]4C(=O)N[C@@H](Cc4c[nH]c5ccccc45)C(=O)N[C@H](C(N)=O)CSCCC6=O)nn3)C(=O)N3CCC[C@H]3C(=O)N[C@@H](Cc3ccc(O)cc3)C(=O)N2)C(=O)CCSC[C@@H](C(N)=O)NC1=O  half-life (rat, plasma; intravenous, 2 mg/kg): 1.7 h
Cn1cnc(Cn2c(=O)[nH]/c(=N\c3cc4cn(C)nc4cc3Cl)n(Cc3cc(F)c(F)cc3F)c2=O)n1  half-life (male Sprague-Dawley rat, plasma; intravenous, 5 mg/kg): 3.29 h
Cl.Cl.O=C(CCN1CCCCC1)c1ccc(-c2ccc(C(=O)CCN3CCCCC3)cc2)cc1  half-life (Sprague-Dawley rat, plasma; oral, 50 mg/kg): 7.54 h
COC(=O)C(NC(=O)c1cn(CCCCCF)c2ccccc12)C(C)(C)C (stereo not drawn)  half-life (male Sprague-Dawley rat, plasma; subcutaneous, 50 µg/kg): 6.89 h
